Test results: publication PMC2775513 (Neuroscience, 2009)

Tests used:
[1] = test system: cultured rat hypothalamic neurons; test: Cytosolic Ca2+ measurement; assay type: cell-based; details: for neurons responding with fast calcium transient followed by oscillations / mean amplitude of the first spike, fast calcium transient followed by oscillations: INSL7 n=8/158, C-INSL7 n=11/276
Procedure, shortened: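 Hypothalamic neurons from 1–3-day-old rats were papain-dissociated and cultured 5 days in Neurobasal-A/10% FCS with 1 μM cytosine arabinoside, then serum-free for 12 hr. Cells were loaded with 5 μM fura-2 AM (45 min, room temperature, dark), de-esterified 45 min, then superfused with HBSS at 1 ml/min. Peptide was applied at 10–1000 nM. 340/380 ratio (emission 510 nm, 0.3 Hz) was converted to [Ca2+]i.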

[2] = test system: GPCR145; details: cells over-expressing GPCR145 (so in the source); ref Liu et al., 2003 a, b; cited from earlier work
[3] = test system: GPCR135; details: cells over-expressing GPCR135; ref Liu et al., 2003 a, b; cited from earlier work
[4] = test system: cultured rat hypothalamic neurons; test: Membrane potential, optical imaging using DiSBAC4; assay type: cell-based; details: 100 nM, DiSBAC4(3); for mean amplitude of membrane depolarization / mean amplitude of membrane hyperpolarization: resting potential −53 ± 2.1 mV; for mean amplitude of membrane depolarization: C-INSL7 n=7/153, INSL7 n=4; for mean amplitude of membrane hyperpolarization: C-INSL7 n=15/153, INSL7 n=6
Procedure, shortened: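 Cultured neonatal rat hypothalamic neurons were loaded 30 min with DiSBAC4(3) in HBSS and superfused with 100 nM peptide. Fluorescence (excitation 480, emission 540 nm) was recorded at 10 points/min, background-subtracted. Calibration used 1 μM gramicidin in Na+-free solution with 17, 25 or 80 mM K+ (potentials by Nernst equation): a 1.092 fluorescence change equals 1 mV.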

[5] = test system: C-INSL7 antiserum (rabbit polyclonal); test: Pre-absorption of C-INSL7 antiserum, immunohistochemistry of rat pons sections; details: 1 μg/ml overnight
[6] = test system: C-INSL7 antiserum (rabbit polyclonal); details: ELISA; ref Phoenix Pharmaceuticals, Inc.; cited from earlier work
[7] = test system: cultured rat hypothalamic neurons; test: Cytosolic Ca2+ measurement; assay type: cell-based; details: for mean amplitude of the first spike of [Ca2+]i oscillations, Ca2+-free / rapid and transitory increase in [Ca2+]i (single spike, no plateau), Ca2+-free: Ca2+-free HBSS with 2.5 mM EGTA; for mean amplitude of the first spike of [Ca2+]i oscillations, Ca2+-free: INSL7 n=5/76, C-INSL7 n=7; for rapid and transitory increase in [Ca2+]i (single spike, no plateau), Ca2+-free: INSL7 n=11/76, C-INSL7 n=15
Procedure, shortened: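 Cultured neonatal rat hypothalamic neurons (5 days, serum withdrawn 12 hr before) were loaded with 5 μM fura-2 AM for 45 min at room temperature and de-esterified 45 min. They were superfused with Ca2+-free HBSS containing 2.5 mM EGTA, and 100 nM peptide was applied. [Ca2+]i was derived from the 340/380 excitation ratio (emission 510 nm, 0.3 Hz). Responding cells were counted against cells tested.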

[8] = test system: [125I]C-INSL7 binding sites, rat brain membranes; test: [125I]C-INSL7 binding to rat brain membranes; details: for inhibition of [125I]C-INSL7 binding: 1 to 1000 nM unlabeled peptide, ~0.3 nM [125I]C-INSL7, three independent experiments
[9] = molecular target: GPCR135 (Homo sapiens) (UniProt Q9NSD7); test: radioligand binding; details: cited from earlier work
[10] = molecular target: GPCR142 (Homo sapiens) (UniProt Q8TDU9); test: radioligand binding; details: cited from earlier work
[11] = test system: GPCR142; details: printed GPR142; ref Liu et al., 2003a, b; cited from earlier work
[12] = test system: GPCR135; details: printed GPR135; ref Liu et al., 2003a, b; cited from earlier work

relaxin 3, sequence (Q8WXF3 119-142): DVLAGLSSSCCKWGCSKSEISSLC
UniProt Q8TDU9, sequence (Q8TDU9 whole entry): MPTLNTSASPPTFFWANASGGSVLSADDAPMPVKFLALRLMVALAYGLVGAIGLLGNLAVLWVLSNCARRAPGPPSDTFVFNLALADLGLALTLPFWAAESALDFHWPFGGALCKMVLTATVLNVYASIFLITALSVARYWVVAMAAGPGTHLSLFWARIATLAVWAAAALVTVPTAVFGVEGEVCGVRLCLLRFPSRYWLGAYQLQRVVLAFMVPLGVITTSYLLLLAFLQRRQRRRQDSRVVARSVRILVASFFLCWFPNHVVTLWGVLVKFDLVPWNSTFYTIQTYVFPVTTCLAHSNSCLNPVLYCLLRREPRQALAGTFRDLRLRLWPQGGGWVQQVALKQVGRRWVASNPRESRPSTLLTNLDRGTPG
UniProt Q9NSD7, sequence (Q9NSD7 whole entry): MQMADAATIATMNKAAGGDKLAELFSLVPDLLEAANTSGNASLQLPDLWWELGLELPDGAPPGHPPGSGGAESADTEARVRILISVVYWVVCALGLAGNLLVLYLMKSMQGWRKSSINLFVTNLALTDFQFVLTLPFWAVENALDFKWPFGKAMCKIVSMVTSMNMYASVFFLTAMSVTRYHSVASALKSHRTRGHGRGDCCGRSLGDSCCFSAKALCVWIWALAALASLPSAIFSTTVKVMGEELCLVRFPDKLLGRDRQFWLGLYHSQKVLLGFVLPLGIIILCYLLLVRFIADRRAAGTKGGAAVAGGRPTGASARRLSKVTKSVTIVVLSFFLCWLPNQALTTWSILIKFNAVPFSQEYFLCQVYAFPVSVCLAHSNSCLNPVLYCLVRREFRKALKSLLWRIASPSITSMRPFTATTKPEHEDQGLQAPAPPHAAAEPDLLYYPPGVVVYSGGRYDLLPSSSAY

## ryanodine [reference compound]
[1]; ryanodine 5 μM, 15 min, C-INSL7 100 nM
  effect of ryanodine pretreatment on C-INSL7-induced [Ca2+]i oscillations: abolishing the [Ca^2+]i oscillations

## Recombinant human relaxin 3: Recombinant human relaxin 3
[2]
  GTPγS binding: potently stimulated
  cAMP formation: inhibited
[3]
  GTPγS binding: potently stimulated
  cAMP formation: inhibited

## C-peptide of human preproinsulin-like peptide 7 [C-INSL7]
[1]; 10 nM, HBSS, fura-2, n = 6
  amplitude of the first spike of [Ca2+]i oscillations: 137 ± 2.6 nM
  stable (sustained) [Ca2+]i elevation: 118 ± 2.4 nM
[1]; 100 nM, HBSS, 36 of 276
  neurons responding with fast and sustained increase in [Ca2+]i: 13%
[1]; 100 nM, HBSS
  neurons responding with fast calcium transient followed by oscillations: 4%
[1]; 100 nM, HBSS, fura-2
  mean amplitude of the first spike, fast calcium transient followed by oscillations: 763 ± 4.2 nM
[1]; 100 nM, HBSS, fura-2, n=36/276
  mean amplitude of fast and sustained increase in [Ca2+]i: 405 ± 3.1 nM
[1]; 1,000 nM, HBSS, fura-2, n = 7
  amplitude of the first spike of [Ca2+]i oscillations: 1051 ± 9.8 nM
[1]; 1,000 nM, HBSS, fura-2, n = 8
  mean amplitude of fast and sustained increase in [Ca2+]i: 731 ± 4.7 nM
[1]; 10, 100 and 1000 nM, HBSS
  concentration dependence of calcium oscillations: also in a concentration-dependent manner
  concentration dependence of fast and sustained increase in [Ca2+]i: in a concentration-dependent manner
[1]; C-INSL7 100 nM, ryanodine 5 μM, 15 min pretreatment, n = 7
  Δ[Ca2+]i, fast and sustained rise, after ryanodine pretreatment: 391 ± 3.6 nM
[4]
  fraction of neurons depolarized (n responding/tested): 7/153
  fraction of neurons hyperpolarized (n responding/tested): 15/153
  mean amplitude of membrane depolarization: 11 ± 1.6 mV
  mean amplitude of membrane hyperpolarization: 7 ± 1.3 mV
[5]
  immunoreactivity after pre-absorption of C-INSL7 antiserum with peptide: immunoreactivity was not detected
[6]
  cross-reactivity with C-INSL7 antiserum: 100%
[7]; 100 nM
  mean amplitude of the first spike of [Ca2+]i oscillations, Ca2+-free: 497 ± 3.6 nM
  rapid and transitory increase in [Ca2+]i (single spike, no plateau), Ca2+-free: 231 ± 2.6 nM
[7]; 100 nM, Ca2+-free saline, 7 cells
  cells responding with calcium oscillations, Ca2+-free: 5%
[7]; 100 nM, Ca2+-free saline, 15 cells
  cells responding with single Ca2+ spike, Ca2+-free: 11%
[8]
  inhibition of [125I]C-INSL7 binding: in a dose-dependent manner
[8]; homologous competition, ~0.3 nM [125I]C-INSL7, pH 7.4, room temperature, 1 hr, nonspecific: 1 μM C-INSL7, n=3
  Bmax: 45.4 ± 20.5 fmol/mg protein
[8]; homologous competition, ~0.3 nM [125I]C-INSL7, ~0.5 mg membranes, pH 7.4, room temperature, 1 hr, nonspecific: 1 μM C-INSL7, n=3
  Kd: 17.7 ± 8.2 nM
[8]; unlabeled peptide 1 to 1000 nM
  concentration of maximum inhibition of [125I]C-INSL7 binding: 500 nM

## relaxin 3 (from UniProt Q8WXF3)
[9]
  Kd: 0.31 nM
[10]
  Kd: 1.9 nM

## insulin-like peptide 7 [INSL7, reference compound]
[1]; 100 nM, HBSS
  neurons responding with fast calcium transient followed by oscillations: 5%
[1]; 100 nM, HBSS, fura-2
  mean amplitude of the first spike, fast calcium transient followed by oscillations: 1268 ± 39 nM
[1]; 100 nM, HBSS, fura-2, n=27/158
  mean increase of [Ca2+]i, fast, transitory: 817 ± 6.3 nM
[1]; 100 nM, HBSS, n=27/158
  neurons responding with fast, transitory increase of [Ca2+]i: 17%
[11]
  binding affinity: high affinity
[4]
  mean amplitude of membrane depolarization: 9 ± 2.6 mV
  mean amplitude of membrane hyperpolarization: 5 ± 1.8 mV
[12]
  binding affinity: high affinity
[7]; 100 nM
  mean amplitude of the first spike of [Ca2+]i oscillations, Ca2+-free: 583 ± 7.4 nM
  rapid and transitory increase in [Ca2+]i (single spike, no plateau), Ca2+-free: 307 ± 4.2 nM
[7]; 100 nM, Ca2+-free medium
  fraction of neurons with [Ca2+]i oscillations, Ca2+-free (n responding/tested): 5/76
[7]; type 1 response, Ca2+-free vs normal solution
  effect of Ca2+-free solution on calcium spike: not significantly altered in a Ca^2+-free solution
[8]
  inhibition of [125I]C-INSL7 binding: did not inhibit
